Only some compounds are listed: those with a hit (about 10% of all), similar ones and a draw of the others.
PMI act satM6P – increases human PMI activity with near-saturating mannose 6-phosphate. P34949. coupled PMI enzyme assay, resazurin fluorescence, 20 min; stronger effect = higher value; 1 = untreated enzyme, 0 = substrate-free blank. activation factor at 20 µM. hit rate 0.34% among 190,000. AID 1216;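 active means activation factor of 2 or more at 20 µM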
Target sequence (P34949 whole entry, looked up): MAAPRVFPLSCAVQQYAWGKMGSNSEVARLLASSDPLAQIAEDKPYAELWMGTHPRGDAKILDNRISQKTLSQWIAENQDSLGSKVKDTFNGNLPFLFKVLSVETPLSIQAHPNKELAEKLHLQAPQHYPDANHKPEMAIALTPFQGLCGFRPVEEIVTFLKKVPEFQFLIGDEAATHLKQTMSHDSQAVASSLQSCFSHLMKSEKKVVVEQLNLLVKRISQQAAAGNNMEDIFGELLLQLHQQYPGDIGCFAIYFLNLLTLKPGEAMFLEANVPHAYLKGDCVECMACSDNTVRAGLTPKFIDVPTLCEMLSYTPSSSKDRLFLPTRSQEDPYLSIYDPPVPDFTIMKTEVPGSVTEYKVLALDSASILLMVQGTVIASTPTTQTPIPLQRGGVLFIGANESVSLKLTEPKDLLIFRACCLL
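Test system: human phosphomannose isomerase with PGI, G6PDH, diaphorase coupling enzymes / Doses: 20 µM compound, 1% DMSO / Times: enzyme reaction with compound 20 min at room temperature / Measured by: Diaphorase-driven resazurin-to-resorufin fluorescence, excitation 544, emission 590 nm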
PMI act – phosphomannose isomerase (human) activation. hit rate 0.005% among 190,000. purified human PMI, coupled resazurin fluorescence, 20 min; stronger effect = higher value; 1 = vehicle control, 0 substrate-free wells. activation factor at 20 µM. P34949;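 active means activation factor of 2 or more at 20 µM, relative to plate controls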
WT yeast gro inh – growth inhibition of WT yeast, mitochondrial fusion screen. hit rate 2.1% among 190,000. mitochondrial fusion phenotypic screen, WT strain. inhibition, % at 10 µM. AID 1362; in the data active means inhibition above about 58%; tested in S. cerevisiae
L major viab – inhibitors of Leishmania major promastigote growth; Leishmania major promastigotes, resazurin fluorescence viability; inhibition, % at 10 µM; hit rate 9% among 200,000; AID 1063; in the data active means inhibition above about 50%;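 further: promastigotes grown with compound for 44 hours at 28 °C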
Diaph act CS – activates diaphorase or chemically reduces, flagging diaphorase assay artifacts; Diaphorase/resazurin coupled assay, resorufin fluorescence, 16 min; stronger effect = higher value; 1 = vehicle wells, 0 = NADH-free wells; activation factor at 20 µM; hit rate 0.005% among 190,000;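 active means diaphorase activity raised at least twofold by the compound at 20 µM; inactive means activation factor below 2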
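Material: Purified diaphorase enzyme from Clostridium kluyveri | Buffer or medium: 50 mM HEPES pH 7.4 with 4.542 mM MgCl2, 0.005% Tween 20 | Times: 16 min enzyme reaction, ambient temperature | Signal: Red resorufin fluorescence at 544/590 nm excitation/emission | Measure: Increased resorufin signal from activators or reducing compounds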
Large screens that a line does not name were inactive.

COc1ccc(COc2cc(-c3cccc(OC)c3)nc3ccc(NC(=O)c4ccc(OC)cc4)cc23)cc1	L major viab 97
C/C(=N/NC(=O)CNC(=O)c1cccnc1)c1cccc([N+](=O)[O-])c1	none
BrC(=C\c1ccccc1)/C=N/n1cnnc1	L major viab 100.4
Cc1cc(C(=O)c2ccc(Cl)cc2)c(NC(=O)CCl)s1	none
Cc1ccc(S(=O)(=O)N2CCCCC2)cc1NC(=O)C1CC(=O)N(Cc2ccccc2)C1 (stereo not drawn)	L major viab 52.9
CN(C)CC/C=C1\c2ccccc2Sc2ccc(Cl)cc21	WT yeast gro inh 86.8, L major viab 64.2
CCC(C)(C)n1nnnc1C(c1ccccc1)N1CCc2ccccc2C1 (stereo not drawn)	L major viab 77
Cc1cc(N2CCOCC2)nc2ccc(NC(=O)CCC(=O)N3CCCCC3)cc12	none
Cc1csc(C(=O)O)c1NC(=O)c1cccc([N+](=O)[O-])c1	none
COCCCNC(=S)N1CCN(C(=O)c2ccco2)CC1	none
N#Cc1c(NC(=S)NC(=O)c2ccccc2)sc2c1CCN(CCc1ccccc1)C2	PMI act satM6P 2.2
N#Cc1ccc(Oc2nc(Nc3ccc(F)cc3)nc(N3CCCC3)n2)cc1	none
Cc1ccc(OCC(=O)N/N=C/C=C/c2ccco2)cc1	L major viab 76
CCCC1=C([O-])C2N=CC=CC2=[N+](c2ccccn2)C1=O (stereo not drawn)	none
Cn1nc(C(=O)NC(C)(C)C)c2ccccc21	none
COc1cccc(-c2nc(-c3ccc(NC(=O)c4ccncc4)cc3)no2)c1	none
N#C/C(=C\c1ccc(-c2ccc(Br)cc2)o1)C(=O)NCCc1c[nH]c2ccccc12	none
OCC1(Cc2ccc(Cl)cc2)CCN(CC2CC=CCC2)CC1 (stereo not drawn)	L major viab 87
CCOc1cccc(N(C(=O)C2COc3ccccc3O2)C(C(=O)NC2CCCCC2)c2ccc(O)cc2)c1 (stereo not drawn)	L major viab 82
Nc1nc(CSc2nc3ccccc3s2)nc(Nc2ccccc2)n1	none
Cc1nnc(SCC(=O)Nc2cc(C(C)(C)C)nn2-c2ccccc2)s1	none
O=C(CCn1nnc2ccccc21)Nc1nnc(Cc2ccccc2)s1	WT yeast gro inh 67
O=C(NCc1cccc(C(F)(F)F)c1)C1CC(c2c(Cl)cccc2Cl)=NO1 (stereo not drawn)	none
Cc1ccc(C)c(NC(=O)C2CCCN2/C=C/C(=O)C(F)(F)F)c1 (stereo not drawn)	none
O=C(Nc1cccc2ccccc12)NC1CCCc2ccccc21 (stereo not drawn)	none
O=C1CNC(=S)N1Cc1ccccc1	none
CCN1C(=O)C(CC(=O)Nc2ccc(F)cc2)N(Cc2ccc3c(c2)OCO3)C1=S (stereo not drawn)	none
COC(=O)C1=C(N)Oc2cc(C)n(CCc3ccccc3)c(=O)c2C1c1cccnc1 (stereo not drawn)	L major viab 98
O=C(NCc1ccc(F)cc1)C(Cc1ccccc1)NS(=O)(=O)c1cccs1 (stereo not drawn)	L major viab 99.8
O=C(CSc1cccc2cccc(Cl)c12)OCC(=O)N1CCN(C(=O)c2ccco2)CC1	L major viab 53 (no result: WT yeast gro inh)
Cn1c2c(c(=O)c3ccccc31)CCC(C)(C)O2	none
CC(=O)Nc1ccc(NC2(C)C(=O)c3ccccc3C2=O)cc1	none
CCn1c([N+](=O)[O-])nc2c1c(=O)[nH]c(=O)n2C	L major viab 100
CCOc1ccc(-c2c(C)n([O-])c3c([n+]2=O)CCCCC3)cc1	none
Cc1nc(NC(=O)CSc2nnc(Cn3nnc4ccccc43)n2C)sc1C	none
Cc1nc2cc(N3CCN(C)CC3)c(NC(=O)Cc3ccccc3)cc2c(=O)n1Cc1ccccc1	L major viab 89.2
O=C(Nc1nc2c(F)cc(F)cc2s1)c1ccccn1	L major viab 98
CCOC(=O)C1(CCOc2ccccc2)CCN(Cc2cnc(C)[nH]2)CC1	none
COc1ccc2c(c1)C(=O)N(c1ccccc1)C(=O)C2	none
CCOC(=O)/C(C(=O)Nc1ccc(Cl)cc1Cl)=C1/NC(C)(C)Cc2ccccc21	L major viab 73.1
O=C(COC(=O)c1ccc([N+](=O)[O-])s1)NCc1ccccc1	none
CCCc1nc2c(sc3nc4c(cc32)COC(C)(C)C4)c(=O)o1	none
C/C(CC(=O)NCc1ccc(F)cc1)=N\NC(N)=S	none
NC(=O)c1c(NC(=O)C2COc3ccccc3O2)sc2c1CCN(Cc1ccccc1)C2 (stereo not drawn)	none
COc1ccc(NC(=O)Cn2nnc(-c3ccccc3NS(=O)(=O)c3ccc(OC)cc3)n2)cc1	L major viab 68.8
COc1cc2nc(C3CCC3)nc(N3CCN(c4ccccn4)CC3)c2cc1OC	L major viab 54
CCOc1ccc(N(C(=O)c2ccccc2Cl)C2=NC(C)(C)CS2)cc1	L major viab 61.5
Cc1cc(C)cc(OCC(=O)N/N=C/c2ccc([N+](=O)[O-])o2)c1	L major viab 96
CCS(=O)(=O)N1CCC(C(=O)N2CCN(Cc3ccccc3)CC2)CC1	none
Cc1ccc(C(=O)Nc2cc([N+](=O)[O-])ccc2F)s1	none
CCOC(=O)C1=C(N)Oc2ccc3ccccc3c2C1c1cccnc1 (stereo not drawn)	L major viab 98
Cc1ccc(CNC(=O)c2ccc([N+](=O)[O-])o2)cc1	L major viab 75.9
CCN=c1scc(-c2ccco2)n1/N=C/c1ccc(OC)c(O)c1	WT yeast gro inh 59
OCCSc1nc(-c2cccnc2)nc2ccccc12	none
CCCC1=NN(c2ccc([N+](=O)[O-])cc2)C(=O)/C1=C\N(C)C	none
Cc1cc(Cl)ccc1NC(=S)N1CCN(Cc2ccc3c(c2)OCO3)CC1	L major viab 87.5
CC(C)Cn1c(N)c(C(=O)COC(=O)C2CC(=O)N(Cc3ccccc3Cl)C2)c(=O)n(C)c1=O (stereo not drawn)	none
CCOC(=O)/C(=N/Nc1ccccc1)N1CCCc2ccccc21	PMI act satM6P 2.4
Cc1ccc(S(=O)(=O)N(CCCO)CC(O)CON=C2c3ccccc3-c3ccccc32)cc1 (stereo not drawn)	WT yeast gro inh 59, L major viab 100
CCOc1cc(/C=N/NC(=O)COc2ccc(Cl)cc2)ccc1OS(=O)(=O)c1ccccc1	L major viab 96
Cc1cc(NC(=O)c2cccs2)n(-c2nc3ccccc3[nH]2)n1	none
CS(=O)(=O)N1CCN(CC2CC3C=CC2C3)CC1 (stereo not drawn)	L major viab 93
O=C(CNC(=O)c1ccc(S(=O)(=O)N2CCCC2)cc1)N/N=C/c1ccco1	none
COc1cc(CO)c(Br)cc1OCC(=O)Nc1ccccc1C	none
COc1ccc2[nH]cc(CCNC(=O)C3CCCO3)c2c1 (stereo not drawn)	none
CN(CCCOc1ccccc1Br)Cc1ccccc1	none
Cc1ccn(-c2cc(O)c(-n3ccc(C)n3)cc2O)n1	none
CC(C)CCNC(=O)C(CC(C)C)N(Cc1ccc2c(c1)OCO2)C(=O)c1snc(C(N)=O)c1N (stereo not drawn)	L major viab 92
CCCOc1ccc(C(=O)C(CN2CCOCC2)c2ccccc2)cc1 (stereo not drawn)	L major viab 100.4

Bioassay records as filed in PubChem BioAssay.
